Usually ED50 stands for the dose that gives a 50% effect, or the effect in half of the subjects.

In test [1] the test system is Rattus norvegicus. In words: Antipsychotic activity was assessed by ability to antagonize the stereotypy induced in rats by d-amphetamine (5 mg/kg, ip) after 5 h. In kind it is functional. In a few lines:
(§1)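 Rats were housed singly in covered plastic compartments and briefly acclimated. Groups of five received compound ip at doses spaced 0.5 log unit (e.g., 1, 3.2, 10, 32 mg/kg). d-Amphetamine sulfate 5 mg/kg ip was given 1, 5 or 24 h later. One hour after each challenge, at peak amphetamine effect, each rat's most characteristic behavior was rated on a six-point scale.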

Test [2] concerns Rattus norvegicus. The test can be described thus: Antipsychotic activity was assessed by ability to antagonize the stereotypy induced in rats by d-amphetamine (5 mg/kg, ip) after 1 h. In kind it is functional. In a few lines:
as §1

The test system of test [3] is Rattus norvegicus. In words: Antipsychotic activity was assessed by ability to antagonize the stereotypy induced in rats by d-amphetamine (5 mg / kg, ip) after 1 h. In kind it is functional. The procedure, abridged:
as §1

Test [4] has as its system Rattus norvegicus. In words: Antipsychotic activity was assessed by ability to antagonize the stereotypy induced in rats by d-amphetamine (5 mg / kg, ip) after 5 h. In kind it is functional. In a few lines:
as §1

Test [5] concerns Rattus norvegicus. The test can be described thus: Antipsychotic activity was assessed by ability to antagonize the stereotypy induced in rats by d-amphetamine (5 mg/kg, ip) after 24 h. In kind it is functional. The procedure, abridged: as §1
The test system of test [6] is Rattus norvegicus. In words: Antipsychotic activity was assessed by ability to antagonize the stereotypy induced in rats by d-amphetamine (5 mg / kg, ip) after 5 h; Range is 10-32. Format: functional. In a few lines: as §1
Test [7] has as its system Rattus norvegicus. In words: Antipsychotic activity was assessed by ability to antagonize the stereotypy induced in rats by d-amphetamine (5 mg / kg, ip) after 1 h; Range is 3.2-5.6. Format: functional. In a few lines: as §1
Test [8] relates to Rattus norvegicus. In words: Antipsychotic activity was assessed by ability to antagonize the stereotypy induced in rats by d-amphetamine (5 mg/kg, ip) after 1 h; Range is 10-32. Format: functional. In a few lines: as §1
Test [9] concerns Rattus norvegicus. In words: Antipsychotic activity was assessed by ability to antagonize the stereotypy induced in rats by d-amphetamine (5 mg / kg, ip) after 1 h; Range is 0.1-0.32. Format: functional. In a few lines: as §1
The test system of test [10] is Rattus norvegicus. The test can be described thus: Antipsychotic activity was assessed by ability to antagonize the stereotypy induced in rats by d-amphetamine (5 mg / kg, ip) after 5 h; Range is 0.1-0.32. In kind it is functional. In a few lines: as §1
Test [11] relates to Rattus norvegicus. The test can be described thus: Antipsychotic activity was assessed by ability to antagonize the stereotypy induced in rats by d-amphetamine (5 mg / kg, ip) after 24 h; Range is 1.0-3.2. In kind it is functional. The procedure, abridged:
as §1

In test [12] the test system is Rattus norvegicus. In words: Antipsychotic activity was assessed by ability to antagonize the stereotypy induced in rats by d-amphetamine (5 mg / kg, ip) after 24 h; Range is 3.2-10. In kind it is functional. The procedure, abridged:
as §1

For test [13], the system named is Rattus norvegicus. The test can be described thus: Antipsychotic activity was assessed by ability to antagonize the stereotypy induced in rats by d-amphetamine (5 mg / kg, ip) after 1 h; Range is 1.0-3.2. In kind it is functional. In a few lines:
as §1

Test [14] concerns Rattus norvegicus. The test can be described thus: Antipsychotic activity was assessed by ability to antagonize the stereotypy induced in rats by d-amphetamine (5 mg / kg, ip) after 5 h; Range is 1.0-3.2. In kind it is functional. The procedure, abridged:
as §1

In test [15] the test system is Rattus norvegicus. The test can be described thus: Antipsychotic activity was assessed by ability to antagonize the stereotypy induced in rats by d-amphetamine (5 mg/kg, ip) after 1 h; Range is 3.2-10. Format: functional. In a few lines: as §1
In test [16] the test system is Rattus norvegicus. In words: Antipsychotic activity was assessed by ability to antagonize the stereotypy induced in rats by d-amphetamine (5 mg/kg, ip) after 5 h; Range is 3.2-10. In kind it is functional. In a few lines:
as §1

Test [17] deals with Rattus norvegicus. In words: Antipsychotic activity was assessed by ability to antagonize the stereotypy induced in rats by d-amphetamine (5 mg / kg, ip) after 24 h. In kind it is functional. The procedure, abridged:
as §1

Test [18] concerns Rattus norvegicus. In words: Antipsychotic activity was assessed by ability to antagonize the stereotypy induced in rats by d-amphetamine (5 mg / kg, ip) after 1 h; Range is 3.2-10.

SMILES strings stand for the structures.

In the case of `CCOC(=O)N1Cc2c(n(-c3ccc(F)cc3)c3ccc(F)cc23)C1`, the ED50 with Rattus norvegicus [1] and with Rattus norvegicus [2] was above 32 mg/kg each time.
Take `Cl.O=C(CCCN1Cc2c(n(-c3ccc(F)cc3)c3ccc(F)cc23)C1)c1ccccc1`: the ED50 with Rattus norvegicus [3] and in the test on Rattus norvegicus [4] was above 32 mg/kg throughout.
With `Cl.Fc1ccc(-n2c3c(c4cc(F)ccc42)CNC3)cc1`, the ED50 with Rattus norvegicus [1] was above 32 mg/kg; with Rattus norvegicus [5], 32 mg/kg; in the test with Rattus norvegicus [2], above 32 mg/kg.
Turning to `Cl.OC(CCCCN1Cc2c(n(-c3ccc(F)cc3)c3ccc(F)cc23)C1)c1ccc(F)cc1` (stereo unspecified), the 50% effective dose (ED50) with Rattus norvegicus [3] was above 32 mg/kg; in the test with Rattus norvegicus [6], 10 mg/kg.
Consider `CN1Cc2c(n(-c3ccc(F)cc3)c3ccc(F)cc23)C1.Cl`, for which the 50% effective dose (ED50) with Rattus norvegicus [7] was 3.2 mg/kg; with Rattus norvegicus [4] it was above 10 mg/kg.
On to `Cl.OC(CCCN1Cc2c(n(-c3ccc(F)cc3)c3ccc(F)cc23)C1)c1ccccc1` (stereo unspecified), for which the ED50 was above 10 mg/kg in the test on Rattus norvegicus [1], 10 mg/kg in the test with Rattus norvegicus [8] and above 32 mg/kg with Rattus norvegicus [5].
For the molecule `Cl.Fc1ccc(-n2c3c(c4cc(F)ccc42)CN(CCc2ccccc2)C3)cc1`, the ED50 in the test with Rattus norvegicus [3] and in the test on Rattus norvegicus [4] was above 32 mg/kg in each case.
For the molecule `Cl.O=C(CCCCN1Cc2c(n(-c3ccc(F)cc3)c3ccc(F)cc23)C1)c1ccc(F)cc1`, the ED50 in the test on Rattus norvegicus [3] is 32 mg/kg; in the test on Rattus norvegicus [4] it was above 32 mg/kg.
In the case of `Cl.OC(CCCN1CCc2c(c3cc(F)ccc3n2-c2ccc(F)cc2)C1)c1ccc(F)cc1` (stereo unspecified), the ED50 in the test on Rattus norvegicus [9] was 0.1 mg/kg; in the test with Rattus norvegicus [10], 0.1 mg/kg; in the test with Rattus norvegicus [11] it was 1 mg/kg.
As for `CCOC(=O)N1Cc2[nH]c3ccc(F)cc3c2C1.Cl`, the ED50 with Rattus norvegicus [3] and in the test with Rattus norvegicus [4] was above 32 mg/kg in each case.
Consider `CCCN1Cc2c(n(-c3ccc(F)cc3)c3ccc(F)cc23)C1.I`, for which the ED50 with Rattus norvegicus [3] and with Rattus norvegicus [4] was above 32 mg/kg each time.
`Cl.OC(CCCN1Cc2c(n(-c3ccc(F)cc3)c3ccc(F)cc23)C1)c1ccc(F)cc1` (stereo unspecified): the ED50 came to 3.2 mg/kg with Rattus norvegicus [12], 1 mg/kg in the test on Rattus norvegicus [13] and 1 mg/kg in the test on Rattus norvegicus [14].
Consider `Cl.Fc1ccc(-n2c3c(c4cc(F)ccc42)CN(Cc2ccccc2)C3)cc1`, for which the ED50 in the test with Rattus norvegicus [3] and in the test on Rattus norvegicus [4] was above 32 mg/kg each time.
Consider `Cl.O=C(CCCN1Cc2c(n(-c3ccc(F)cc3)c3ccc(F)cc23)C1)c1ccc(F)cc1`, for which the ED50 with Rattus norvegicus [15] was 3.2 mg/kg; in the test on Rattus norvegicus [16] it was 3.2 mg/kg; in the test with Rattus norvegicus [5] it was above 10 mg/kg.
Consider `CN(C)CCCN1c2ccccc2Sc2ccc(Cl)cc21` [CHLORPROMAZINE], for which the figures for the ED50 in the test with Rattus norvegicus [17], in the test with Rattus norvegicus [4] and with Rattus norvegicus [18] were 56 mg/kg, 17.8 mg/kg and 3.2 mg/kg, respectively.

Values taken from ChEMBL document CHEMBL1121633, “Neuroleptic 4-aryltetrahydropyrrolo[3,4-b]indoles” (1980).
